For four compounds, Activity and IC50 results are on record in ChEMBL document CHEMBL4152273, “Development of novel amino-quinoline-5,8-dione derivatives as NAD(P)H:quinone oxidoreductase 1 (NQO1) inhibitors with potent antiproliferative activities” (Eur J Med Chem, 2018).

Calls of active or inactive are those of the source. The rule behind the calls is not given here. Some results are limits rather than exact numbers.

Series [1] deals with HeLa S3. The series can be described thus: Increase in ROS production in human HeLaS3 cells after 24 hrs in presence of H2O2 by DCFH-DA dye based flow cytometry. It is filed as functional, cell-based.
Series [2] deals with T1, NAD(P)H dehydrogenase [quinone] 1 (Homo sapiens, UniProt P15559). In words: Inhibition of NQO1 activity in human KBVIN cells incubated for 24 hrs measured every 20 secs for 5 mins. It is filed as cell-based.
The species named for series [3] is Homo sapiens. In words: Increase in ROS production in human KBVIN cells after 24 hrs in presence of H2O2 by DCFH-DA dye based flow cytometry. The format is functional, cell-based. For orientation: A flow cytometer gives signals particle by particle.
Series [4] has as its target T1, NAD(P)H dehydrogenase [quinone] 1. In words: Inhibition of NQO1 activity in human HeLaS3 cells incubated for 24 hrs measured every 20 secs for 5 mins. The format is cell-based.
Series [5] relates to HeLa S3. The series can be described thus: Induction of mitochondrial membrane potential loss in human HeLaS3 cells after 24 hrs by MITO-ID MP dye based assay. It is filed as functional, cell-based. In short, it runs like this:
(§1)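 Cells plated at 2.5 × 10^5/mL and treated with 0.01–5 μM, CCCP as positive control or DMSO vehicle for 24 h at 37 °C. MITO-ID MP dye loaded in the dark for 30 min at 37 °C, then fluorescence read at Ex 490 nm and Em 590 nm.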

The species named for series [6] is Homo sapiens. In words: Induction of mitochondrial membrane potential loss in human KBVIN cells after 24 hrs by MITO-ID MP dye based assay. The format is functional, cell-based. In short, it runs like this:
as §1

The test system of series [7] is HeLa S3. The series can be described thus: Cytotoxicity against human HeLaS3 cells assessed as decrease in cell viability after 72 hrs in presence of NQO1 inhibitor dicoumarol by MTT assay. It is filed as functional, cell-based. As to conditions: HeLa S3, 72 h, in the assay text read “SRB assay” for “MTT assay”. In short, it runs like this:
(§2)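 NQO1 dependency: cells co-treated for 72 h with test compound plus […] or 40 mM N-acetylcysteine. Viability read by SRB: TCA fixation, 0.04% sulforhodamine B staining, acetic acid wash, dye solubilized in 10 mM Tris base, absorbance at 515 nm. Results given as IC50 or mean ± SD; three independent measurements.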

Series [8] deals with HeLa S3. In words: Cytotoxicity against human HeLaS3 cells assessed as decrease in cell viability after 72 hrs in presence of free radical scavenger NAc by MTT assay. The format is functional, cell-based. Conditions: HeLa S3, 72 h, in the assay text read “SRB assay” for “MTT assay”. The method, boiled down:
as §2
A general note: Tetrazolium dyes change colour on reduction, which living cells bring about.

The nature of series [9]: Cytotoxicity against human KBVIN cells assessed as decrease in cell viability after 72 hrs in presence of NQO1 inhibitor dicoumarol by MTT assay. It is filed as functional, cell-based. As to conditions: in the assay text read “SRB assay” for “MTT assay”. The method, boiled down: as §2
A short description of series [10]: Cytotoxicity against human KBVIN cells assessed as decrease in cell viability after 72 hrs in presence of free radical scavenger NAc by MTT assay. It is filed as functional, cell-based. Conditions: in the assay text read “SRB assay” for “MTT assay”. The method, boiled down: as §2
The test system of series [11] is HeLa S3. The series can be described thus: Induction of apoptosis in human HeLaS3 cells assessed as annexin V-positive cells at 1.8 uM after 72 hrs by annexin V-FITC/PI dual staining based flow cytometry relative to control. The format is functional. The method, boiled down:
(§3)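 Cells cultured overnight, then exposed in triplicate to 0.2, 0.6 or 1.8 μM or vehicle for 72 h. Annexin V-positive percentage given as mean ± SD of three independent experiments.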

Series [12] has as its system HeLa S3. In words: Induction of apoptosis in human HeLaS3 cells after 72 hrs by annexin V-FITC/PI dual staining based flow cytometry. The format is functional, cell-based. In short, it runs like this: as §3
For series [13], the system named is HeLa S3. In words: Induction of apoptosis in human HeLaS3 cells assessed as decrease in Bcl-2 expression levels after 72 hrs by Western blot analysis. The format is functional, cell-based. In short, it runs like this:
(§4)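 Sub-confluent cells at 1.5 × 10^5/mL treated 72 h in DMEM with 10% FBS at the indicated doses or 0.1% DMSO vehicle. Lysates immunoblotted for Bax, Bcl-2 and caspase-3, detected with HRP secondary antibodies and chemiluminescence. Band densities normalized to β-actin by densitometry; mean ± SD of three separate experiments.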
In general terms: A western blot detects proteins with antibodies after separation by electrophoresis.

The test system of series [14] is HeLa S3. The series can be described thus: Induction of apoptosis in human HeLaS3 cells assessed as annexin V-positive cells at 0.2 uM after 72 hrs by annexin V-FITC/PI dual staining based flow cytometry relative to control. It is filed as functional. In short, it runs like this: as §3
Series [15] has as its system HeLa S3. The series can be described thus: Induction of apoptosis in human HeLaS3 cells assessed as annexin V-positive cells at 0.6 uM after 72 hrs by annexin V-FITC/PI dual staining based flow cytometry relative to control. The format is functional. The method, boiled down: as §3
Series [16] concerns HeLa S3. The series can be described thus: Induction of apoptosis in human HeLaS3 cells assessed as increase in Bax expression levels after 72 hrs by Western blot analysis. The format is functional, cell-based. The method, boiled down:
as §4

Series [17] relates to HeLa S3. In words: Induction of apoptosis in human HeLaS3 cells assessed as increase in caspase-3 cleavage at 0.2 to 1.8 uM after 72 hrs by Western blot analysis. The format is functional, cell-based. In short, it runs like this: as §4
The nature of series [18]: Cytotoxicity against human EEC assessed as decrease in cell viability after 72 hrs by MTT assay. The method, boiled down:
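Endometrial epithelial cells maintained in RPMI-1640 with 10% FBS at 37 °C, 5% CO2. Exposed 72 h to the indicated concentrations, proliferation assessed by MTT; inhibition (%) reported as mean ± SD of three independent experiments.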

T1 sequence (P15559 whole entry): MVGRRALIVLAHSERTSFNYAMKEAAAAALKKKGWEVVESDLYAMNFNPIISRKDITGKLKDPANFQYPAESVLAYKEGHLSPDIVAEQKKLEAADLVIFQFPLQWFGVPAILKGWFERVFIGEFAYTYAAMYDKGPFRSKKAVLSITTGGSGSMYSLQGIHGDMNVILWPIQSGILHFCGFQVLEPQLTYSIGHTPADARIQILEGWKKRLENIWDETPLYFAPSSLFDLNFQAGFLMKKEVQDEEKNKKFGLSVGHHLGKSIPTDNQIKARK

The IC50 is the concentration that gives 50% inhibition. With `O=C1C=C(NCCc2c[nH]c3ccccc23)C(=O)c2ncccc21`, the Activity entry in the series with HeLa S3 [1], in the series listed under Homo sapiens [3], in the series with HeLa S3 [5] and in the series listed under Homo sapiens [6] was “Dose-dependent effect” in each case. The IC50 was 0.55 µM in [2] and 6.25 µM in series [4].
In the case of `CN1CCN(c2ccc(NC3=CC(=O)c4ncccc4C3=O)cc2)CC1`, the IC50 (in the series on HeLa S3 [7]; in the series with HeLa S3 [8]; in series [9]; in series [10]) was more than 3 µM throughout. The Activity entry in the series with HeLa S3 [1], in the series filed under Homo sapiens [3], in the series with HeLa S3 [5] and in the series filed under Homo sapiens [6] was “Dose-dependent effect” each time.
For `COC(=O)/C=C/c1cccc(CNC2=CC(=O)c3ncccc3C2=O)c1`, the Activity result in the series on HeLa S3 [1], in the series listed under Homo sapiens [3], in the series on HeLa S3 [5] and in the series listed under Homo sapiens [6] was “Dose-dependent effect” each time. Further, the figures for the IC50 in [2] and in series [4] were 0.53 µM and 5.25 µM, respectively.
In the case of `CN1CCN(c2ccc(NC3=CC(=O)c4cccnc4C3=O)cc2)CC1`, the Activity in the series with HeLa S3 [11] is 66.3%; with HeLa S3 [12], “Dose-dependent effect”; with HeLa S3 [1], “Dose-dependent effect”; with HeLa S3 [13], “Dose-dependent effect”; in the series listed under Homo sapiens [3] it was “Dose-dependent effect”; in the series on HeLa S3 [14], 12.8%. The Activity in the series on HeLa S3 [15] is 27.6%; in the series with HeLa S3 [16] it was “Dose-dependent effect”; in the series on HeLa S3 [5], “Dose-dependent effect”; in series [18] it was “Non-Toxic”; in the series filed under Homo sapiens [6], “Dose-dependent effect”. Moreover, the IC50 in the series on HeLa S3 [7] was more than 3 µM; in series [2] it was 0.57 µM; in series [4], 0.44 µM; with HeLa S3 [8], more than 3 µM; in series [9], more than 3 µM; in series [10], more than 3 µM. In addition, the result with HeLa S3 [17] was Active.
